These results are taken from ChEMBL document CHEMBL5154824, “Design and synthesis of multifunctional microtubule targeting agents endowed with dual pro-apoptotic and anti-autophagic efficacy” (Eur J Med Chem, 2022).

Converted amounts (≈) assume the structure as drawn. The source made the active and inactive calls. The rule behind the calls is not given here. A value given as a limit tells only on which side of the number the result lay.

Series [1] concerns KYSE-520 cell line. As to the kind of experiment: Cytotoxicity against human KYSE520 cells assessed as inhibition of cell growth measured after 48 hrs by alamar blue viability assay. In kind it is functional, cell-based. To be noted: KYSE-520, 48 h. The procedure, abridged: (§1)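 KYSE-520 oesophageal cells were exposed to at least 8 increasing concentrations for 48 h or 72 h. Viability was read out to give IC50, as the mean ± SD of at least three independent experiments.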

Series [2] in a line: Mutagenicity in Salmonella typhimurium TA98 in absence of rat liver S9 fraction at 0.3 to 60 uM by AMES test. In kind it is toxicity. To be noted: salmonella enterica subsp. enterica serovar typhimurium, s9, 60 µM; dose 0.3-60 µM.
Series [3] concerns HL-60. As to the kind of experiment: Induction of autophagy in human HL-60 cells assessed as increase in p62 protein level at 10 uM […] by Immunoblotting analysis. The class given is functional, cell-based. In general terms: Immunoblotting shows a protein as a band on a membrane.
For the next series, the system named is OE33. The series can be described thus: Cytotoxicity against human OE33 cells assessed as inhibition of cell growth measured after 72 hrs by MTT assay. The class given is functional, cell-based. The following applies: OE33, 72 h. The procedure, abridged: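 Oesophageal adenocarcinoma lines were exposed to at least 8 increasing concentrations for 72 h. Viability was measured by MTT. IC50 is the mean ± SD of at least three independent experiments.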
In general terms: Formazan colour is commonly taken as a measure of viable cells.

Series [4] deals with SCC-4. As to the kind of experiment: Induction of apoptosis in human SCC-4 cells assessed as increase in apoptotic cells at 2 uM after 48 hrs by Annexin V-FITC/PI staining based flow cytometry method. The class given is functional, cell-based. The procedure, abridged: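 SCC4 cells were treated at 0.5 or 2 μM for 48 h, then stained with Annexin V/PI and analysed by flow cytometry. Data are mean ± SEM of three independent experiments, with an unpaired one-tailed t-test versus vehicle.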

In the next series the test system is Ca9-22. The series can be described thus: Cytotoxicity against human Ca9-22 cells assessed as reduction in cell viability measured after 48 hrs by alamar blue viability assay. The class given is functional, cell-based. The following applies: Ca9-22, 48 h. Summed up: (§2)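 Oral squamous carcinoma cells were exposed for 48 h to at least 8 increasing concentrations. Viability was read by AlamarBlue. IC50 is the concentration that halves viability, taken as the mean ± SD of at least three independent experiments.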
For orientation: Alamar Blue is a resazurin reagent that responds to reducing activity.

The subject of another series is NIH3T3. The series can be described thus: Cytotoxicity against mouse NIH3T3 cells assessed as inhibition of cell growth measured after 24 hrs by neutral red uptake assay. In kind it is functional, cell-based. To be noted: NIH3T3, 24 h. The procedure, abridged:
(§3)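 Neutral red uptake viability test. NIH3T3 fibroblasts or primary human oral epithelial cells were exposed to compound at 0.1 to 120 μM. EC50 was derived, with SD below 5%.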

In another series the target is Tubulin (Homo sapiens) (UniProt P68371+Q9H4B7+P0DPH7+P68366+Q13509+Q71U36+P04350+Q3ZCM7+P07437+P68363+Q9BQE3+Q6PEY2+Q13885+Q9BVA1+Q9BUF5). As to the kind of experiment: Binding affinity to microtubule polymerization (unknown origin) assessed as formation of microtubule at 27.5 uM measured for 2 hrs by plate reader method. In kind it is protein-complex assay. Summed up:
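25 μM tubulin in GAB buffer with compound at 27.5 μM or DMSO vehicle; podophyllotoxin 27.5 μM as destabiliser control. Polymerisation started by raising temperature from 4 to 37 °C at time 0; microtubule formation followed as absorbance increase over time.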

A short description of series [5]: Cytotoxicity against human Primary oral epithelial cells assessed as inhibition of cell growth measured after 24 hrs by neutral red uptake assay. The class given is toxicity, cell-based. Summed up:
as §3

For series [6], the system named is KYSE-520 cell line. The series can be described thus: Cytotoxicity against human KYSE520 cells assessed as inhibition of cell growth measured after 72 hrs by alamar blue viability assay. The class given is functional, cell-based. To be noted: KYSE-520, 72 h. Summed up:
as §1

The subject of series [7] is HL-60. The series can be described thus: Induction of autophagy in human HL-60 cells assessed as increase in LC3-II protein level at 10 uM measured up to 1 hr by Immunoblotting analysis. The class given is functional, cell-based.
The subject of series [8] is SCC-4. As to the kind of experiment: Induction of autophagy in human SCC-4 cells assessed as decrease in UlK1 protein level at 10 uM in measured after 24 hrs by Immunoblotting analysis. The class given is functional, cell-based. The procedure, abridged:
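SCC4 cells under basal conditions were treated at 10 μM for 24 h. Autophagy-related proteins were immunoblotted, and densitometry was expressed as a ratio normalised to vehicle control.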

Series [9] is described as follows: Metabolic stability in human liver microsomes assessed as half life by HPLC analysis. The class given is ADME, Microsome. Summed up:
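Compound incubated with human liver microsomes plus an NADPH-generating system. Log % of compound recovered (100% at 0 min) was plotted against incubation time and fitted to a monoexponential decay. Controls were boiled microsomes, or microsomes without NADPH-GS, at 37 °C for 60 min.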

A short description of series [10]: Induction of Pro-apoptosis in human HL-60 cells assessed as increase in apoptotic cells at 10 uM after 48 hrs by Annexin-V/PI-staining based flow cytometry. In kind it is functional.
Series [11] relates to HL-60. As to the kind of experiment: Induction of autophagy in human HL-60 cells assessed as increase in LC3-II protein level at 10 uM in presence of chloroquine […] by Immunoblotting analysis. In kind it is functional, cell-based.
Series [12] addresses Mitogen-activated protein kinase; ERK1/ERK2 (Homo sapiens) (UniProt P27361+P28482). As to the kind of experiment: Inhibition of ERK1/2 phosphorylation in human HL-60 cells at 10 uM measured after 2 hrs by Immunoblotting analysis. In kind it is cell-based. Summed up: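 HL-60 cells were treated at 10 μM or with DMSO vehicle for 2 h. Phospho-NF-κB and phospho-Erk1/2 were immunoblotted and quantified by densitometry relative to β-tubulin. Data are mean ± SD (n = 2), analysed by one-way ANOVA.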

Series [13] in a line: Mutagenicity in Salmonella typhimurium TA98 in presence of rat liver S9 fraction at 0.3 to 60 uM by AMES test. The class given is toxicity, subcellular. To be noted: salmonella enterica subsp. enterica serovar typhimurium, s9, 60 µM; dose 0.3-60 µM.
A further series deals with HeLa. The series can be described thus: Induction of autophagy in human HeLa cells assessed as increasing number of autophagosomes at 1 to 10 uM incubated for 3 hrs with HBSS medium by immunofluorescence based laser scanning confocal microscopic analysis. The class given is functional, cell-based. To be noted: dose 1-10 µM. The procedure, abridged: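 HeLa cells were treated in HBSS at 1 or 10 μM, with BafA1 300 nM as reference, for 3 h. After fixation in ice-cold methanol, LC3 and LAMP1 were immunostained. Laser scanning confocal microscopy assessed autophagosome number and LC3/LAMP1 colocalisation.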

The subject of another series is A549. The series can be described thus: Cytotoxicity against human A549 cells assessed as inhibition of cell growth measured after 48 hrs by MTT assay. The class given is functional, cell-based. The following applies: A549, 48 h.
Series [14] is described as follows: Aqueous solubility of the compound in pH 3 measured after 24 hrs by HPLC/DAD/UV analysis. The class given is physicochemical. To be noted: aqueous solution at pH 3, pH 3. The procedure, abridged:
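Solubility in aqueous buffer at pH 3, measured by HPLC after 24 h.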

Series [15] is described as follows: Mutagenicity in Salmonella typhimurium TA100 in presence of rat liver S9 fraction at 0.3 to 60 uM by AMES test. In kind it is toxicity, subcellular. The following applies: salmonella enterica subsp. enterica serovar typhimurium, s9, 60 µM; dose 0.3-60 µM.
Series [16] concerns SCC-4. The series can be described thus: Cytotoxicity against human SCC-4 cells assessed as reduction in cell viability measured after 48 hrs by alamar blue viability assay. In kind it is functional, cell-based. The following applies: SCC-4, 48 h. Summed up:
as §2

Series [17] relates to SCC-4. The series can be described thus: Induction of autophagy in human SCC-4 cells assessed as increase in LC3-II to LC3-I ratio at 10 uM in absence of EBSS measured after 3 hrs by Western blot analysis. The class given is functional, cell-based. Summed up: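 SCC4 cells were pre-incubated with or without EBSS for 30 min, then given 10 μM compound, with 10 μM chloroquine as reference, for 3 h. LC3-I/II was assessed by Western blot with GAPDH loading control. The LC3-II/LC3-I ratio came from densitometry, as mean ± SEM of four experiments, with an unpaired one-tailed t-test.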

Mitogen-activated protein kinase; ERK1/ERK2 (Homo sapiens), sequence (P27361 whole entry, looked up): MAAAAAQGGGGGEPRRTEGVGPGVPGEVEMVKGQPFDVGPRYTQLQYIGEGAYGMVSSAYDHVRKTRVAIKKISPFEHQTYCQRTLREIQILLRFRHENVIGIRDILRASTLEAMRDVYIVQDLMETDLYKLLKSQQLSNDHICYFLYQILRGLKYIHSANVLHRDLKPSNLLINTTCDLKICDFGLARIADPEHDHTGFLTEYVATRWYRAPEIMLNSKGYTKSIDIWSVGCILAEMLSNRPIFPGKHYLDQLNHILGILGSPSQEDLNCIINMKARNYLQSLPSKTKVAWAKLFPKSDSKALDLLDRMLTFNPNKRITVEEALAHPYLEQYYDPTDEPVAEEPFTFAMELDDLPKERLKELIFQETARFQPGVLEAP
Mitogen-activated protein kinase; ERK1/ERK2 (Homo sapiens), sequence (P28482 whole entry, looked up): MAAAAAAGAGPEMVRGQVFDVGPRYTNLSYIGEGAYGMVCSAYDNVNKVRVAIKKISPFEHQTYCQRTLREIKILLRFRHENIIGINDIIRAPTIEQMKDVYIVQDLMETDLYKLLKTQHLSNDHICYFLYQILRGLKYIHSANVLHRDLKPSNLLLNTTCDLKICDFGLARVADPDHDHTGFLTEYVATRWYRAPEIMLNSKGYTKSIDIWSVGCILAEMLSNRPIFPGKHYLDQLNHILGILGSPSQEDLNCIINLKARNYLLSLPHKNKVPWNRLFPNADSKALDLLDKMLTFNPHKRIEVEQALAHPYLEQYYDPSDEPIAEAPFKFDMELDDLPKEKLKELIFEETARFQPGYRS

What is called IC50 is the point on the concentration scale where inhibition reaches its midpoint. The term EC50 denotes the concentration at which the effect is half-maximal. The half-life is the time in which the quantity being followed falls by half. In general, solubility refers to the dissolved amount per volume that the medium holds. Low values mean a poorly soluble substance, high ones a readily soluble substance. As to `CN1CCN(C(=O)OC2=C(c3cccc4ncccc34)Oc3cc4ccccc4cc3-n3cccc32)CC1`, the half-inhibitory concentration (IC50) in the series with KYSE-520 cell line [1] was found to be 3600 nM; in the series on OE33 it was 400 nM; in the series on Ca9-22 it was 130 nM; in the series on KYSE-520 cell line [6] it was 1680 nM; in the series with A549 it was 0.774 µM; with SCC-4 [16], 540 nM. Moreover, the Activity result is on record as “Non-Toxic” in series [2], “>=70%” in series [10], “Non-Toxic” in series [13] and “Non-Toxic” in series [15]. The outcome with HL-60 [3], in the series with SCC-4 [4], at Tubulin (Homo sapiens), in the series with HL-60 [7], in the series on SCC-4 [8] and in the series on HL-60 [11] was Active. Also, the outcome in the series on HeLa and in the series on SCC-4 [17] was Active. Also, the EC50 in the series with NIH3T3 stood at 450 nM. Also, the EC50 at 24 h in series [5] was 45 µM. Moreover, the half-life in series [9] is 30.8 min. For the same compound, the inhibition entry in series [12] was “Active”. The compound further gave a solubility at 24 h in [14] of 204 µM (≈ 103 µg/mL).
Take `O=C(OC1=C(c2cccc3ncccc23)Oc2cc3ccccc3cc2-n2cccc21)C1CCNCC1`: the concentration for half-maximal inhibition (IC50) in the series with KYSE-520 cell line [1] turned out to be 1680 nM; with OE33, 1930 nM; in the series with Ca9-22 it was 2000 nM; in the series on KYSE-520 cell line [6] it was 890 nM; in the series with A549, 6.15 µM; with SCC-4 [16], 850 nM. Moreover, the Activity entry in series [2] is on record as “Non-Toxic”; in series [10] it was “>=70%”; in [13], “Non-Toxic”; in series [15], “Non-Toxic”. Moreover, the outcome with HL-60 [3], in the series with SCC-4 [4], on Tubulin (Homo sapiens), in the series on HL-60 [7], in the series on SCC-4 [8] and in the series on HL-60 [11] was Active. The outcome in the series on HeLa and with SCC-4 [17] was Active. Further, the EC50 with NIH3T3 worked out at 600 nM. In addition, the half-maximal effective concentration (EC50) at 24 h in series [5] turned out to be 45 µM. For the same compound, in series [9], the half-life is 91.2 min. In series [12], the inhibition entry was “Active”. For the same compound, the solubility at 24 h in [14] was found to be 271 µM (≈ 132 µg/mL).
